Experimental data: ChEMBL document CHEMBL5712070, “Discovery of a chemical probe for the L3MBTL3 methyllysine reader domain” (Nat Chem Biol, 2013)

Key:
[1] = molecular target: T1, Muscarinic acetylcholine receptor M1 (Homo sapiens, UniProt P11229); assay: Inhibition of M1 receptor (unknown origin) by Ca2+ mobilization assay; format: functional
T1 sequence (P11229 whole entry): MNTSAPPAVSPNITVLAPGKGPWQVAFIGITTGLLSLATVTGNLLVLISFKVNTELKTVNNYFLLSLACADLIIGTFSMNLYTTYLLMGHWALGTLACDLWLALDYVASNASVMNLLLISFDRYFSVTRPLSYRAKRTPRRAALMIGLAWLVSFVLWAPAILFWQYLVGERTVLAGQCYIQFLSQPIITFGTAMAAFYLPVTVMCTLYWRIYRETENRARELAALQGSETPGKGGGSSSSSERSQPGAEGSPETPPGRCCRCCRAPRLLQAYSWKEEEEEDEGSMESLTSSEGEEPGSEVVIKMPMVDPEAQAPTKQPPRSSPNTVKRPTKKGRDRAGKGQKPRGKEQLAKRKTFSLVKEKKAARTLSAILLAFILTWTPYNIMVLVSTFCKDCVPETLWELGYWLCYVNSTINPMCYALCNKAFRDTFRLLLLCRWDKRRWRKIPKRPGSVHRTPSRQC

[2] = molecular target: Chromobox protein homolog 7 (Homo sapiens, UniProt O95931); assay: Inhibition of chromo domain containing CBX7 (unknown origin) using H4K20me2 peptide by Alpha-Screen methylated histone peptide competition assay
[3] = molecular target: T2, Lethal(3)malignant brain tumor-like protein 3 (Homo sapiens) (UniProt Q96JM7); details: dose 0.1 µM
T2 sequence (whole entry): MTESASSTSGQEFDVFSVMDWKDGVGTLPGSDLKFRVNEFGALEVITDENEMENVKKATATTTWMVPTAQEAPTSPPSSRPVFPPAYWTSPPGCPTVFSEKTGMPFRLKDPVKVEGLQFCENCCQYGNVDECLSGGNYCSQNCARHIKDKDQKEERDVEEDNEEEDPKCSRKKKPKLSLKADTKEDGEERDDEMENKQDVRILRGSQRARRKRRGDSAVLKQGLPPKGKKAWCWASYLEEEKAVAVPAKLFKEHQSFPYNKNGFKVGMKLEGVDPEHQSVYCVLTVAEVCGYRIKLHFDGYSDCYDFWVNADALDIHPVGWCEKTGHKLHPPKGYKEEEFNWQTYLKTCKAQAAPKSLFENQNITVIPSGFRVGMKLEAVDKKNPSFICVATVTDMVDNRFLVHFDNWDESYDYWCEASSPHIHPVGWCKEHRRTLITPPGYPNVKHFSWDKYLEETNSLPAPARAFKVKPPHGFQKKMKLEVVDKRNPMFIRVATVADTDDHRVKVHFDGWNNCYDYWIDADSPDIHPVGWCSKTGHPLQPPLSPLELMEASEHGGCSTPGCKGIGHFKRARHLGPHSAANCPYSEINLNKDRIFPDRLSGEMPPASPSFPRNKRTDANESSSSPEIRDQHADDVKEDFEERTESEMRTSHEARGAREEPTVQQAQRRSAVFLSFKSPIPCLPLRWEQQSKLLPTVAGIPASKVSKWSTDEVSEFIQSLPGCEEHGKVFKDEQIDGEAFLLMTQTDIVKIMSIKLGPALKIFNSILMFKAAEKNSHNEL

[4] = molecular target: T3, Lethal(3)malignant brain tumor-like protein 3 (Homo sapiens, UniProt Q96JM7); assay: Inhibition of GFP-3MBT tagged L3MBTL3 (unknown origin) expressed in HEK293 cells assessed as disruption of foci formation by immunofluorescence assay; format: cell-based
T3 sequence (Q96JM7 whole entry): T2 sequence (whole entry)
Procedure, shortened: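 HEK293 cells seeded on coverslips at 100,000 cells/well, transfected 16–24 h later with GFP-3MBT and expressed for 48 h. Compound given at the indicated concentrations for at least 24 h before imaging. Nuclei stained with Hoechst 33342 for 30 min, then spinning-disk confocal imaging. Foci quantified as % GFP intensity.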

[5] = molecular target: T2, Lethal(3)malignant brain tumor-like protein 3 (Homo sapiens); details: dose 0.01 µM
[6] = molecular target: T3, Lethal(3)malignant brain tumor-like protein 3; assay: Binding affinity to GFP-tagged full length L3MBTL3 (unknown origin) assessed as diffusion coefficient at 0.01 uM (reference value: 0.037549815 um2/s)
[7] = Binding affinity to L3MBTL3 F387A mutant (unknown origin) by ITC assay; design: species or system Homo sapiens
[8] = molecular target: Mortality factor 4-like protein 1 (Homo sapiens, UniProt Q9UBU8); assay: Binding affinity to MRG15 (unknown origin) by ITC assay
[9] = molecular target: E3 ubiquitin-protein ligase UHRF1 (Homo sapiens, UniProt Q96T88); assay: Inhibition of tudor domain containing UHRF1 (unknown origin) using H4K20me2 peptide by Alpha-Screen methylated histone peptide competition assay
[10] = molecular target: T3, Lethal(3)malignant brain tumor-like protein 3; assay: Inhibition of L3MBTL3 (unknown origin) using H4K20me2 peptide by Alpha-Screen methylated histone peptide competition assay

Chain of Mortality factor 4-like protein 1 (Q9UBU8 whole entry, the tested form may be a part): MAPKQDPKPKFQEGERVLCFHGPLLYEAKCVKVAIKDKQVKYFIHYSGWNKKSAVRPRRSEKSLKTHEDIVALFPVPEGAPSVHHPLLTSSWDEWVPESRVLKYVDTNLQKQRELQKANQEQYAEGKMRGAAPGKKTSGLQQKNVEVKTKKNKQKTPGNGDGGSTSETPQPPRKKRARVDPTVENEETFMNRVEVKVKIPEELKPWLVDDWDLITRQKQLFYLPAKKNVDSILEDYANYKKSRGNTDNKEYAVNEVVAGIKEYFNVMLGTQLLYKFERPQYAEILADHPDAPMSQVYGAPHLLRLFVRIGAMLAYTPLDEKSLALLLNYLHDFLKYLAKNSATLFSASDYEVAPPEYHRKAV
Chain of Chromobox protein homolog 7 (O95931 whole entry, the tested form may be a part): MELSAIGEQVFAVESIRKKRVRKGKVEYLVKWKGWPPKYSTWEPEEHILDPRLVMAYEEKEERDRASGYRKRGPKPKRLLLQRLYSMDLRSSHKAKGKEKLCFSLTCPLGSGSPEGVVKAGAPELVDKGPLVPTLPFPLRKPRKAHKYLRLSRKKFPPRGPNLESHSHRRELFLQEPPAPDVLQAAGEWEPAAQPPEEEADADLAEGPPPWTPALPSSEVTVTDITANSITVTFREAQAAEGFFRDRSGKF
Chain of E3 ubiquitin-protein ligase UHRF1 (Q96T88 whole entry, the tested form may be a part): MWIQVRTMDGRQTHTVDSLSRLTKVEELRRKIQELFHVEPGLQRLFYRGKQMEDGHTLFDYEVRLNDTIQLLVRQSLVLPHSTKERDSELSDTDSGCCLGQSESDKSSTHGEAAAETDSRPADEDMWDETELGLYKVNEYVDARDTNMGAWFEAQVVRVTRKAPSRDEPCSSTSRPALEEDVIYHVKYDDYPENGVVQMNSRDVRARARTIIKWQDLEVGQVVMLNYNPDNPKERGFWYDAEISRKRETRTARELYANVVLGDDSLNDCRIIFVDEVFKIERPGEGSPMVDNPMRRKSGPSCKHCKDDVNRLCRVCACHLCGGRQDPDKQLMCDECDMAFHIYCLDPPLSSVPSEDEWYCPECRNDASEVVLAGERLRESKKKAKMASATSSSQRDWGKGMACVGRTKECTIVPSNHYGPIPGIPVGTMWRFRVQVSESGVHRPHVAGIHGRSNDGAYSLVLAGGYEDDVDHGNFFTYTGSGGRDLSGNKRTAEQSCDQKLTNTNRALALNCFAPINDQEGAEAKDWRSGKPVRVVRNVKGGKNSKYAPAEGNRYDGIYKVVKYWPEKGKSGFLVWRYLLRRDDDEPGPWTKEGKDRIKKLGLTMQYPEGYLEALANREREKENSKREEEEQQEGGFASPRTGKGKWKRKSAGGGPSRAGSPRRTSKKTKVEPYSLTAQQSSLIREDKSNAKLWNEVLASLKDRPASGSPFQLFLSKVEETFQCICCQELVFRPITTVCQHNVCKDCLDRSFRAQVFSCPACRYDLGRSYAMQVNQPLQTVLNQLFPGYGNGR

O=C(c1ccc(C(=O)N2CCC(N3CCCC3)CC2)c(Nc2ccccc2)c1)N1CCC(N2CCCC2)CC1
IC50 [1]: 3500 nM
IC50 [2]: > 30000 nM
T1/2 [3]: 20.1 s
IC50 [4]: 500 nM
T1/2 [5]: 23.8 s
Diffusion coefficient [6]: 0.043 um2/s
Kd [7]: 1000 nM
Kd [8]: 28900 nM
IC50 [9]: > 30000 nM
IC50 [10]: 40 nM
